We go through 36 compounds from ChEMBL document CHEMBL4680290, “Design, synthesis and biological evaluation of novel chalcone-like compounds as potent and reversible pancreatic lipase inhibitors” (Bioorg Med Chem, 2021).

In data set [1] the target is T1, Pancreatic triacylglycerol lipase (Sus scrofa, UniProt P00591).
T1 sequence (P00591 whole entry): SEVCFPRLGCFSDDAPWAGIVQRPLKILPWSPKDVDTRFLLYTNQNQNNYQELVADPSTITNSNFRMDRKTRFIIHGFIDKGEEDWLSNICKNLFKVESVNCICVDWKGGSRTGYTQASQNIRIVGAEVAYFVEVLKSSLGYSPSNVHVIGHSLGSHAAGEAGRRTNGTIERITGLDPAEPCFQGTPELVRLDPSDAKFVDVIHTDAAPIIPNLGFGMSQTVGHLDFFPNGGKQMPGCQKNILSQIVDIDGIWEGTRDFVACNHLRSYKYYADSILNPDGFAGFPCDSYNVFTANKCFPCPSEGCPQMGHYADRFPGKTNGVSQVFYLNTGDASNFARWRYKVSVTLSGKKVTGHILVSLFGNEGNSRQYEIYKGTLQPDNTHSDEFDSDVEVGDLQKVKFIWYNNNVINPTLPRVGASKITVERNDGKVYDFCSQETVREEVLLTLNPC
The data set is described as follows: Inhibition of porcine pancreatic lipase preincubated for 10 mins followed by 4-MUO addition and measured at 60 sec interval for 40 mins by multi plate micro plate reader. The method in brief: (§1)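 Porcine pancreatic lipase (type II) at 0.01 mg/mL final in 0.1 M citrate phosphate buffer pH 7.4 with inhibitor at various concentrations, vortexed, preincubated 10 min at 37 °C. Reaction started with 4-MUO, and fluorescence of released 4-MU read on a microplate reader. IC50 obtained by nonlinear regression; mean ± SD of triplicates.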

Data set [2] is described as follows: Inhibition of porcine pancreatic lipase type 2. On the set-up: species or system Sus scrofa. The method in brief: as §1
Data set [3] can be described thus: Metabolic stability in human liver microsomes assessed as half life in Phase I metabolic system at 10 uM measured by LC-UV method. In kind it is ADME, Microsome. The gist of the method:
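Phase I incubation with human liver preparations, compound or testosterone control at 10 μM final. Remaining compound quantified by LC-UV (ODS column, 40 °C, acetonitrile/0.2% formic acid water gradient, 0.4 mL/min, detection 370 nm) to give in vitro half-life.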
Background: Liver microsomes are vesicles of endoplasmic reticulum, rich in cytochrome P450 enzymes.

Data set [4] concerns the target T1, Pancreatic triacylglycerol lipase. Nature of the data set: Mixed type inhibition of porcine pancreatic lipase using 4MUO as substrate by Lineweaver-Burk plot analysis. The gist of the method: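 Kinetics of porcine pancreatic lipase with varied 4-MUO concentrations and increasing inhibitor doses, otherwise as in the standard assay (0.01 mg/mL enzyme, citrate phosphate pH 7.4, 37 °C, 4-MU fluorescence read-out). Inhibition mode and Ki taken from inhibition kinetic plots and Lineweaver-Burk plots, with a secondary plot of slopes. Nonlinear regression; mean ± SD of triplicates.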

Data set [5] in a line: Metabolic stability in artificial intestinal fluids assessed as half life at 100 uM by LC-UV method. The gist of the method: (§2)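 Artificial gastric or intestinal fluid (800 μL) prewarmed 3 min at 37 °C, then compound added to 100 μM final. Aliquots taken at 0, 0.5, 1, 2 and 4 h and quenched with equal volume of ice-cold acetonitrile. Half-life derived from remaining compound.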

Data set [6] in a line: Metabolic stability in artificial gastrointestinal fluids assessed as half life at 100 uM by LC-UV method. The method in brief: as §2
Data set [7] is described as follows: Metabolic stability in human liver microsomes assessed as half life in Phase II metabolic system at 10 uM measured by LC-UV method. It is filed as ADME, Microsome. The gist of the method:
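Phase II system of human liver preparations, compound at 10 μM final. Remaining compound measured by UFLC-UV on an ODS column (2.1 × 150 mm, 2.2 μm) at 40 °C and 0.4 mL/min, with an acetonitrile / water (0.2% formic acid) gradient, detection at 370 nm. Half-life reported.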

As for `COc1cc(OC)c(/C=C2\Cc3ccc(O)cc3C2=O)c(OC)c1`, the IC50 (as a rule, the concentration needed to halve the response being measured) in data set [1] stood at 20.7 µM. On the same count and under the same terms, the result for `COc1cc(/C=C2\Cc3ccc(N4CCCCC4)cc3C2=O)ccc1O` reads 3.32 µM; that for `COc1cc(/C=C2\Cc3ccc(OC(C)C)cc3C2=O)ccc1O`, 8.61 µM; that for `COc1cc(/C=C2\Cc3ccc(NCCC(C)CCCC(C)C)cc3C2=O)ccc1O` (stereo unspecified), 2.52 µM.

In data set [1], `COc1cc(/C=C2\Cc3ccc(N4CCCC4)cc3C2=O)ccc1O` gave an IC50 of 3.5 µM.

In turn, `CC(C)=CCc1cc(C(=O)/C=C/c2ccc(O)cc2)c(O)cc1O` [BROUSSOCHALCONE B] came in with an IC50 in data set [2] of 5.7 µM. `COc1cc(/C=C2\Cc3ccc(N(CCC(C)CCCC(C)C)CCC(C)CCCC(C)C)cc3C2=O)ccc1O` (stereo unspecified) displayed an IC50 in data set [1] of 0.83 µM. As for `O=C1/C(=C/c2ccccc2)Cc2ccccc21`, 22.5 µM corresponded to half-maximal inhibition in data set [2] (IC50). `O=C1/C(=C/c2ccc(O)cc2)Cc2ccccc21` registered an IC50 in data set [1] of 14.9 µM. In data set [1], `COc1cc(/C=C2\Cc3ccccc3C2=O)ccc1O` showed an IC50 of 6.94 µM. This IC50 is about 2.1-fold lower than that of the compound before. Compound `COc1cc(/C=C2\Cc3ccc(N(CCCCCCCCCCCCO)CCCCCCCCCCCCO)cc3C2=O)ccc1O` registered an IC50 in data set [1] of 0.33 µM. The half-life (as a rule, the time in which the quantity being followed falls by half) at 10 µM in data set [3] was 3.68 h; in data set [7], 1.95 h. The Ki – broadly, a measure of affinity in units of concentration, obtained from inhibition or displacement – in data set [4] is 0.12 µM. Besides, the results for the T1/2 in data set [5] and in data set [6] were over 4 h and 3.89 h, respectively. As to `CCN(CC)c1ccc2c(c1)C(=O)/C(=C/c1ccc(O)c(OC)c1)C2`, the IC50 in data set [1] turned out to be 1.69 µM. `COc1cc(OC)c(OC)cc1/C=C1\Cc2ccc(O)cc2C1=O` registered an IC50 in data set [1] of 35 µM. Still for that read-out and setting: the result for `COc1cc(/C=C2\Cc3ccc(N)cc3C2=O)ccc1O` reads 12.4 µM; that for `COc1cc(/C=C2\Cc3ccc(O)cc3C2=O)cc(OC)c1OC`, 14.8 µM; that for `O=C1/C(=C/c2ccccc2Cl)Cc2ccc(O)cc21`, over 100 µM. On the same count and under the same terms, the result for `O=C(/C=C/c1ccccc1)c1ccccc1` [CHALCONE] reads 84.4 µM; that for `O=C1/C(=C/c2ccc(O)cc2)Cc2ccc(O)cc21`, over 100 µM; that for `O=C1/C(=C/c2ccccc2F)Cc2ccc(O)cc21`, over 100 µM. In data set [1], `O=C1/C(=C/c2ccc(Br)cc2)Cc2ccc(O)cc21` came in with an IC50 of 75.6 µM. Regarding `O=c1ccc2ccc(O)cc2o1` [UMBELLIFERONE], the half-life at 10 µM in data set [7] worked out at 0.258 h. As to `O=C1/C(=C/c2ccc(F)cc2)Cc2ccc(O)cc21`, half-maximal inhibition in data set [1] (IC50) was put at 32.7 µM. `C=CCCCCN(CCCCC=C)c1ccc2c(c1)C(=O)/C(=C/c1ccc(O)c(OC)c1)C2`: the midpoint of inhibition in data set [1], the IC50, lay at 2.09 µM. This IC50 is about 16-fold lower than that of the compound before. In data set [1], `O=C1/C(=C/c2ccccc2Br)Cc2ccc(O)cc21` returned an IC50 of 28.9 µM. Compared with the last compound, the IC50 is about 14-fold higher. The same measure, in the same setting: the result for `COc1ccc2c(c1)C(=O)/C(=C/c1ccc(O)c(OC)c1)C2` reads 37.1 µM; that for `COc1ccc(/C=C2\Cc3ccc(O)cc3C2=O)c(OC)c1`, 24.8 µM. Still for that read-out and setting: the result for `C=CCCCCNc1ccc2c(c1)C(=O)/C(=C/c1ccc(O)c(OC)c1)C2` reads 25.1 µM. In data set [1], `C=CCCCCCCCCNc1ccc2c(c1)C(=O)/C(=C/c1ccc(O)c(OC)c1)C2` yielded an IC50 of 84.1 µM. This IC50 is about 3.4-fold higher than that of the compound before. As for `COc1cc(/C=C2\Cc3ccc(O)cc3C2=O)ccc1O`, the IC50 in data set [1] amounted to 10.4 µM. For the compound `O=C1/C(=C/c2ccc(Cl)c(Cl)c2)Cc2ccc(O)cc21`, the IC50 in data set [1] was 75.4 µM. As for `C=CCCCCCCCCN(CCCCCCCCC=C)c1ccc2c(c1)C(=O)/C(=C/c1ccc(O)c(OC)c1)C2`, in data set [1], the IC50 came to 0.58 µM. `CCCOc1ccc2c(c1)C(=O)/C(=C/c1ccc(O)c(OC)c1)C2` showed an IC50 in data set [1] of 2.54 µM. For `CC(C)=CCc1c(O)ccc(C(=O)/C=C/c2ccc(O)cc2)c1O` [ISOBAVACHALCONE], the IC50 in data set [2] came to 3.3 µM.

`CC(C)=CCc1c(O)ccc(C(=O)/C=C/c2ccc(O)cc2O)c1O` [MORACHALCONE A]: the midpoint of inhibition in data set [2], the IC50, lay at 6.2 µM. Compound `O=C1/C(=C/c2cccc(Br)c2)Cc2ccc(O)cc21` yielded an IC50 in data set [1] of 14.8 µM. The same measure, in the same setting: under `COc1cc(/C=C2\Cc3ccc(NCCCCCCCCCCCCO)cc3C2=O)ccc1O` stands 0.68 µM.
